Data reported in ChEMBL document CHEMBL4823242, “Cytotoxic Naphthoquinone Analogues, Including Heterodimers, and Their Structure Elucidation Using LR-HSQMBC NMR Experiments” (J Nat Prod, 2021).

Columns and labels:
Type in all cases: functional, cell-based
MDA-MB-435 = experiment: Cytotoxicity against human MDA-MB-435 cells after 72 hrs by Cell Titer-Blue cell viability assay; details: MDA-MB-435, 72 h
How it was run: (§1)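 Cells kept at 37 °C, 5% CO2 in RPMI 1640 with 10% FBS, penicillin 100 units/mL and streptomycin 100 μg/mL. Log-phase cells harvested by trypsin, washed twice, seeded at 5,000 per well and left overnight. DMSO-dissolved samples diluted and added, then 72 h at 37 °C. Viability read by CellTiter-Blue absorbance. IC50 is the concentration giving 50% growth relative to DMSO control.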

MDA-MB-231 = experiment: Cytotoxicity against human MDA-MB-231 cells after 72 hrs by Cell Titer-Blue cell viability assay; details: MDA-MB-231, 72 h; how it was run: as §1
OVCAR-3 = experiment: Cytotoxicity against human OVCAR-3 cells after 72 hrs by Cell Titer-Blue cell viability assay; details: OVCAR-3, 72 h; how it was run: as §1

SMILES	IC50 (MDA-MB-435) [µM]	IC50 (MDA-MB-231) [µM]	IC50 (OVCAR-3) [µM]
CCc1c(OC)cc2c(c1O)C(=O)C=C(OC)C2=O	2.1	7.8	7.3
CCc1c(OC)cc2c(c1O)C(=O)C[C@@H](OC)[C@H]2O	> 25	> 25	> 25
COC1=CC(=O)c2c(cc(OC)c(C)c2O)C1=O	3.2	15	9.6
COC1=CC(=O)c2c(cc(OC)c(C(C)OC(C)=O)c2O)C1=O (racemic)	0.7	6.2	0.9
COC1=CC(=O)c2c(cc(OC)c(C(C)C3=C(O)C(=O)c4cc(OC)cc(O)c4C3=O)c2O)C1=O (racemic)	3.6	20	17
CCc1c(OC)cc2c(c1O)C(=O)C(C(C)c1c(OC)cc3c(c1O)C(=O)C=C(OC)C3=O)=C(O)C2=O (racemic)	15	17	18
COC1=CC(=O)c2c(cc(OC)c(C(C)OC)c2O)C1=O (racemic)	3.4	12	13
COC1=CC(=O)c2c(cc(OC)c(C(C)O)c2O)C1=O (racemic)	3	12	7.9
COC1=CC(=O)c2c(cc(OC)c(C(C)C3=C(O)C(=O)c4cc(O)c(C(C)=O)c(O)c4C3=O)c2O)C1=O (racemic) [KIRSCHSTEININ]	2.2	4.4	6.6
CC(=O)O[C@H]1C(=O)[C@@]2(C)[C@H]([C@H](OC(=O)c3ccccc3)[C@]3(O)C[C@H](OC(=O)[C@H](O)[C@@H](NC(=O)c4ccccc4)c4ccccc4)C(C)=C1C3(C)C)[C@]1(OC(C)=O)CO[C@@H]1C[C@@H]2O [PACLITAXEL]	–	0.0002	0.0051
